Data from ChEMBL document CHEMBL4177541, “Identification of Pyridinium with Three Indole Moieties as an Antimicrobial Agent” (J Nat Prod, 2017).
pIC50: −log10 of the molar value. In brackets after ≈: the same amount, converted by molar mass.

Columns and labels:
[1] = system: Candida albicans; assay: Antimicrobial activity against Candida albicans incubated for 24 hrs by CLSI protocol based method; type: functional
[2] = system: P388; assay: Cytotoxicity against mouse P388 cells assessed as reduction in cell viability by MTT assay; type: functional, cell-based
Procedure, shortened: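 P388 murine leukemia cells were maintained in DMEM with 10% FBS and penicillin-streptomycin. After compound exposure, MTT (15 μL of a 5.0 mg/mL solution) was added for 3 h. The supernatant was removed and formazan dissolved in DMSO. IC50 was derived.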

[3] = system: Bacillus cereus; assay: Antimicrobial activity against Bacillus cereus incubated for 20 hrs by CLSI protocol based method; type: functional
[4] = system: Staphylococcus aureus; assay: Antimicrobial activity against methicillin-sensitive Staphylococcus aureus incubated for 20 hrs by CLSI protocol based method; type: functional
[5] = system: Escherichia coli; assay: Antimicrobial activity against Escherichia coli W3110 incubated for 20 hrs by CLSI protocol based method; type: functional; details: W3110, 20 h

`Brc1cc(Br)c[n+](CCc2c[nH]c3ccccc23)c1.[Br-]` was tested, and the MIC [1] was 100 µg/mL, the pIC50 [2] was 4.12 and the MIC [3] was over 100 µg/mL. The MIC [4] was over 100 µg/mL and the MIC [5] was over 100 µg/mL.

In the case of `[Br-].c1ccc2c(CC[n+]3cccc(-c4c[nH]c5ccccc45)c3)c[nH]c2c1`, the MIC [1] was 100 µg/mL, the pIC50 [2] was 4.30 and the MIC [3] was 25 µg/mL. The MIC [4] was 50 µg/mL and the MIC [5] was over 100 µg/mL.

With `[Br-].c1cc[n+](CCc2c[nH]c3ccccc23)cc1` the MIC [1] was 100 µg/mL, the pIC50 [2] was 4.28 and the MIC [3] was over 100 µg/mL. The MIC [4] was over 100 µg/mL and the MIC [5] was over 100 µg/mL.

With `[Br-].c1ccc2c(CC[n+]3cc(-c4c[nH]c5ccccc45)cc(-c4c[nH]c5ccccc45)c3)c[nH]c2c1` the MIC [1] was 12.5 µg/mL, the pIC50 [2] was 6.00 and the MIC [3] was 0.78 µg/mL. For the same compound, the MIC [4] was 1.56 µg/mL and the MIC [5] was over 100 µg/mL.

Compound `CC1(C)S[C@@H]2[C@H](NC(=O)[C@H](N)c3ccccc3)C(=O)N2[C@H]1C(=O)O` [AMPICILLIN] has an MIC [1] of 100 µg/mL (≈ 286 µM), an MIC [3] of 0.063 µg/mL (≈ 0.18 µM) and an MIC [4] of 0.5 µg/mL (≈ 1.43 µM). For the same compound, the MIC [5] was 4 µg/mL (≈ 11.4 µM).
